From ChEMBL document CHEMBL1765029, “Synthesis and biological evaluation of estradiol linked pyrrolo[2,1-c][1,4]benzodiazepine (PBD) conjugates as potential anticancer agents” (2011) come the findings set out here.

The source made the active and inactive calls. No cut-off for these calls is given here.

For experiment [1], the system named is MCF7. Description: Cytotoxicity against human MCF7 cells at 4 uM after 24 hrs by MTT assay. Type of experiment: functional, cell-based. A digest of the protocol: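 MCF-7 cells seeded at 10,000 per well, incubated overnight, then treated at 4 µM for 24 h; DMSO control. Medium replaced with MTT, 2 h at 37 °C. Formazan solubilised in extraction buffer, absorbance read at 570 nm, expressed as percent viability.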
(In general: Tetrazolium assays rely on reduction of a dye to a coloured formazan, in cell work by metabolically active cells.)

Experiment [2] relates to MCF7. Description: Cell cycle arrest in human MCF7 cells assessed as accumulation at G0 phase using propidium iodide staining at 4 uM after 24 hrs by flow cytometry. Type of experiment: functional. A digest of the protocol: (§1)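 MCF-7 cells (5 × 10⁵ per 60 mm dish) grown 24 h, then exposed to 4 µM compound for a further 24 h; DMSO-treated control. Cells trypsinised, fixed in ice-cold 70% ethanol at 4 °C for 30 min, RNase-treated (1 mg/mL, 37 °C, 30 min), stained with propidium iodide/citrate/Triton X-100. DNA content read on 20,000 events by flow cytometry; percent cells per phase reported.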
(Flow cytometry measures light scatter and fluorescence of single cells or particles in a stream.)

Experiment [3] concerns MCF7. Description: Cell cycle arrest in human MCF7 cells assessed as accumulation at G2/M phase using propidium iodide staining at 4 uM after 24 hrs by flow cytometry. Format: functional. A digest of the protocol: as §1
Experiment [4] relates to MCF7. Nature of the experiment: Reduction in Cdk1 protein level in human MCF7 cells at 4 uM after 24 hrs by Western blot analysis. Format: functional, cell-based. A digest of the protocol: (§2)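 MCF-7 cells (5 × 10⁵ per 60 mm dish) grown 24 h, then treated at 4 µM for 24 h. Lysis in ice-cold RIPA buffer with protease/phosphatase inhibitors; protein measured by Bradford. Fifty µg per lane resolved on 12% SDS-PAGE and transferred to PVDF. Blocked 2 h, primary antibody overnight at 4 °C, chemiluminescent detection; β-actin as loading control.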
In general terms: Immunoblotting shows a protein as a band on a membrane.

The test system of experiment [5] is MCF7. Description: Cell cycle arrest in human MCF7 cells assessed as accumulation at G1 phase using propidium iodide staining at 4 uM after 24 hrs by flow cytometry. Format: functional. Put shortly: as §1
The test system of experiment [6] is MCF7. Nature of the experiment: Cell cycle arrest in human MCF7 cells assessed as accumulation at S phase using propidium iodide staining at 4 uM after 24 hrs by flow cytometry. Type of experiment: functional. A digest of the protocol: as §1
The subject of experiment [7] is PC-3. Nature of the experiment: Cytotoxicity against human PC3 cells by sulforhodamine B method. Format: functional.
Experiment [8] relates to COLO 205. Description: Cytotoxicity against human COLO205 cells by sulforhodamine B method. Type of experiment: functional.
Experiment [9] relates to KB. Description: Cytotoxicity against human KB cells by sulforhodamine B method. Format: functional.
Experiment [10] has as its system A549. Nature of the experiment: Cytotoxicity against human A549 cells by sulforhodamine B method. Format: functional.
Experiment [11] deals with MCF7. Description: Cytotoxicity against human MCF7 cells by sulforhodamine B method. Format: functional.
A short description of experiment [12]: Cytotoxicity against human Gurav cells by sulforhodamine B method. Format: functional.
Experiment [13] concerns A2780. Nature of the experiment: Cytotoxicity against human A2780 cells by sulforhodamine B method. Format: functional.
For experiment [14], the system named is SiHa. Nature of the experiment: Cytotoxicity against human SiHa cells by sulforhodamine B method. Type of experiment: functional.
Experiment [15] concerns HOP-62. Description: Cytotoxicity against human HOP62 cells by sulforhodamine B method. Format: functional.
Experiment [16] in a line: Cytotoxicity against human DWD cells by sulforhodamine B method. Format: functional.
The subject of experiment [17] is ZR-75-1. Nature of the experiment: Cytotoxicity against human ZR-75-1 cells by sulforhodamine B method. Type of experiment: functional.
In experiment [18] the target is Tubulin (Homo sapiens) (UniProt P68371+Q9H4B7+P0DPH7+P68366+Q13509+Q71U36+P04350+Q3ZCM7+P07437+P68363+Q9BQE3+Q6PEY2+Q13885+Q9BVA1+Q9BUF5). Description: Inhibition of tubulin polymerization in human MCF7 cells assessed as disruption of microtubule network at 4 uM after 24 hrs by DAPI based immunofluorescence assay. Type of experiment: cell-based. Put shortly: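 MCF-7 cells on glass coverslips incubated 24 h with or without 4 µM compound. Fixed in 4% paraformaldehyde/0.02% glutaraldehyde, permeabilised in −20 °C methanol, blocked 1 h in 1% BSA/PBS. Stained with mouse anti-tubulin primary and Cy3 anti-mouse IgG secondary, nuclei with DAPI. Confocal images scored for microtubule integrity; nocodazole as reference.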

For experiment [19], the system named is MCF7. Nature of the experiment: Induction of apoptosis in human MCF7 cells assessed as activation of procaspase-7 at 4 uM after 24 hrs by Western blot analysis. Type of experiment: functional, cell-based. A digest of the protocol:
as §2

The test system of experiment [20] is MCF7. Description: Induction of apoptosis in human MCF7 cells assessed up-regulation of p53 protein level at 4 uM after 24 hrs by Western blot analysis. Format: functional, cell-based. Put shortly:
as §2

In experiment [21] the test system is MCF7. Nature of the experiment: Induction of apoptosis in human MCF7 cells assessed as DNA fragmentation at 4 uM after 24 hrs by TUNEL assay relative to control. Format: functional, cell-based. A digest of the protocol:
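MCF-7 cells treated at 4 µM for 24 h; untreated cells as control. Nuclear DNA fragmentation detected by TdT-mediated fluorescein-dUTP nick-end labelling (ApoAlert kit). Labelled cells imaged by confocal microscopy, green stain marking TUNEL-positive cells.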

Experiment [22] relates to MCF7. Description: Induction of apoptosis in human MCF7 cells assessed up-regulation of p21 protein level at 4 uM after 24 hrs by Western blot analysis. Format: functional, cell-based. A digest of the protocol: as §2
Experiment [23] deals with MCF7. Nature of the experiment: Induction of apoptosis in human MCF7 cells assessed as up-regulation of Bax gene at 4 uM after 24 hrs by Western blot analysis. Type of experiment: functional, cell-based. Put shortly:
as §2

Experiment [24] relates to MCF7. Description: Down regulation of NF-kappa B p65 protein in human MCF7 cells at 4 uM after 24 hrs by Western blot analysis. Format: functional, cell-based. Put shortly:
as §2

Experiment [25] has as its system MCF7. Nature of the experiment: Down regulation of HDAC-1 protein in human MCF7 cells at 4 uM after 24 hrs by Western blot analysis. Type of experiment: functional, cell-based. A digest of the protocol:
as §2

The test system of experiment [26] is MCF7. Description: Down regulation of HDAC-3 protein in human MCF7 cells at 4 uM after 24 hrs by Western blot analysis. Format: functional, cell-based. Put shortly: as §2

With `C[C@]12CC[C@@H]3c4ccc(O)cc4CC[C@H]3[C@@H]1CC[C@@H]2O` [ESTRADIOL], the result in [1] and in [4] was Active. Besides, the Activity in experiment [2] turned out to be 0.83%; in experiment [3], 23.8%; in experiment [5] it was 50%; in experiment [6], 25.26%.
Take `COc1cc2c(cc1O)N=C[C@@H]1CCCN1C2=O`: the GI50 (as a rule, the concentration that inhibits growth by half) in [7] worked out at 200 nM; in experiment [8] it was 110 nM; in [9], 170 nM; in [10], 160 nM; in experiment [11] it was 170 nM; in [12], 160 nM. For the same molecule, the concentration for 50% growth inhibition (GI50) in experiment [13] turned out to be 140 nM; in [14] it was 170 nM; in [15] it was 150 nM. Also, the outcome in experiment [1] and in [4] was Active. The Activity in experiment [2] amounted to 8.5%; in experiment [3] it was 4.83%; in [5], 73.66%; in [6] it was 13%.
`COc1cc2c(cc1OCCCN1CCN(CCCOc3ccc4c(c3)CC[C@@H]3[C@@H]4CC[C@]4(C)[C@@H](O)CC[C@@H]34)CC1)N=C[C@@H]1C[C@@H](F)CN1C2=O`: the GI50 in experiment [7] was less than 100 nM; in [8], 130 nM; in experiment [9] it was 120 nM; in [16] it was 100 nM; in experiment [10], less than 100 nM; in experiment [11], less than 100 nM. In addition, the GI50 in experiment [12] was 110 nM; in experiment [17] it was less than 100 nM; in experiment [13], less than 100 nM; in experiment [14], 150 nM; in experiment [15], 110 nM. Moreover, the result in experiment [1] was Active. Moreover, the Activity in [2] came out at 0.87%; in experiment [3], 24.33%; in experiment [5], 50.53%; in experiment [6] it was 24.01%.
Regarding `COc1cc2c(cc1OCc1cn(CCCCCOc3ccc4c(c3)CC[C@@H]3[C@@H]4CC[C@]4(C)[C@@H](O)CC[C@@H]34)nn1)N=C[C@@H]1CC(F)(F)CN1C2=O`, the GI50 was found to be 170 nM in [7]; 160 nM in experiment [8]; 190 nM in [9]; 180 nM in experiment [16]; 170 nM in [10]; 110 nM in experiment [11]. The GI50 in [12] amounted to 190 nM; in experiment [17], 180 nM; in experiment [13] it was 1800 nM; in [14], 1210 nM; in experiment [15], 190 nM. In addition, in experiment [1], the outcome was Active. Also, the Activity worked out at 0.74% in [2], 21.8% in [3], 55% in experiment [5] and 22.3% in [6].
On to `COc1cc2c(cc1OCc1cn(CCCCCOc3ccc4c(c3)CC[C@@H]3[C@@H]4CC[C@]4(C)[C@@H](O)CC[C@@H]34)nn1)N=C[C@@H]1C[C@@H](F)CN1C2=O`, for which the GI50 in experiment [7] is less than 100 nM; in experiment [8], 120 nM; in experiment [9], less than 100 nM; in experiment [16], 120 nM; in experiment [10], less than 100 nM; in experiment [11], less than 100 nM. The GI50 is less than 100 nM in experiment [17], less than 100 nM in [13], 110 nM in [14] and 110 nM in experiment [15]. Besides, the result in experiment [1], in [19], in experiment [20], in experiment [21], in [22] and in experiment [23] was Active. Besides, the inhibition result in experiment [18] is “Active”. Further, the Activity in [2] is reported as 0.82%; in experiment [3], 32.4%; in [5], 42.5%; in experiment [6], 25.8%.
For `COc1cc2c(cc1OCc1cn(CCCOc3ccc4c(c3)CC[C@@H]3[C@@H]4CC[C@]4(C)[C@@H](O)CC[C@@H]34)nn1)N=C[C@@H]1C[C@@H](F)CN1C2=O`, the concentration for 50% growth inhibition (GI50) in [7] is less than 100 nM; in experiment [8], 110 nM; in experiment [9], less than 100 nM; in experiment [16] it was less than 100 nM; in experiment [10], less than 100 nM; in [11] it was less than 100 nM. Besides, the GI50 in experiment [12], in experiment [17], in [13], in experiment [14] and in experiment [15] was less than 100 nM in each case. Also, the result in [24], in [25], in [1], in experiment [19], in [26] and in [20] was Active. Besides, the outcome in experiment [21], in experiment [22], in experiment [4] and in experiment [23] was Active. The inhibition result in experiment [18] is “Active”. Besides, the Activity in experiment [2] turned out to be 2%; in [3] it was 36.64%; in experiment [5], 30.76%; in [6], 30.59%.
Turning to `COc1cc2c(cc1OCCCN1CCN(CCCOc3ccc4c(c3)CC[C@@H]3[C@@H]4CC[C@]4(C)[C@@H](O)CC[C@@H]34)CC1)N=C[C@@H]1CCCN1C2=O`, the GI50 in [7] came out at 140 nM; in experiment [8], 130 nM; in experiment [9], 190 nM; in experiment [16] it was 120 nM; in [10] it was 120 nM; in experiment [11], 110 nM. In addition, the GI50 in experiment [12] was determined as 140 nM; in [17], 120 nM; in experiment [13], 1300 nM; in experiment [14], 130 nM; in experiment [15], 1140 nM. Also, the result in [1] was Active. The Activity amounted to 2.84% in experiment [2], 24.01% in experiment [3], 47.9% in [5] and 25.2% in [6].
